Reference: ChEMBL document CHEMBL3400116, “Synthesis and activities towards resistant cancer cells of sulfone and sulfoxide griseofulvin derivatives” (Bioorg Med Chem Lett, 2015)
pIC50: −log10 of the molar value.

Experiments:
[1] = Antiproliferative activity against exponentially growing adherent human SCC114 cells assessed as inhibition of cell proliferation after 72 hrs by luminescence detection based ATPlite assay; type: functional; conditions: SCC114, 72 h
Outline: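 SCC-114 cells seeded at 10^3 cells/well in 96-well plates and left to grow exponentially as adherent cultures. After 72 h exposure at 37 °C in 5% CO2, viability was read by ATPlite luminescence of ATP from viable cells. IC50 came from nonlinear regression with a sigmoidal dose-response and variable Hill slope.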

HCC1937 [2] = assay: Antiproliferative activity against exponentially growing adherent human HCC1937 cells assessed as inhibition of cell proliferation after 48 hrs by luminescence detection based ATPlite assay; conditions: HCC1937, 48 h
HCC1937 [3] = assay: Antiproliferative activity against exponentially growing adherent human HCC1937 cells assessed as inhibition of cell proliferation at 10 uM after 48 hrs by luminescence detection based ATPlite assay; conditions: HCC1937, 48 h

Structure (SMILES)	pIC50 (HCC1937 [2])	pIC50 [1]	inhibition at 10 µM (HCC1937 [3])
COc1cc(OC)c2c(c1Cl)O[C@@]1(C=C([S+]([O-])Cc3ccccc3)C(=O)C[C@H]1C)C2=O (some centres undefined)	–	7.70	–
COc1cc(OC)c2c(c1Cl)O[C@]1(C2=O)C(SCc2ccccc2)=CC(=O)C[C@H]1C	< 5.00	–	–
COc1cc(OC)c2c(c1Cl)O[C@]1(C2=O)C(OCc2ccccc2)=CC(=O)C[C@H]1C	< 5.00	6.01	0%
COC1=CC(=O)C[C@@H](C)[C@]12Oc1c(Cl)c(OC)cc(OC)c1C2=O [GRISEOFULVIN]	< 5.00	5.19	0%
CC(=O)O[C@H]1C(=O)[C@@]2(C)[C@H]([C@H](OC(=O)c3ccccc3)[C@]3(O)C[C@H](OC(=O)[C@H](O)[C@@H](NC(=O)c4ccccc4)c4ccccc4)C(C)=C1C3(C)C)[C@]1(OC(C)=O)CO[C@@H]1C[C@@H]2O [PACLITAXEL]	< 5.00	9.52	0%
C/C(=C\c1csc(C)n1)[C@@H]1C[C@@H]2O[C@]2(C)CCC[C@H](C)[C@H](O)[C@@H](C)C(=O)C(C)(C)[C@@H](O)CC(=O)O1 [PATUPILONE]	< 5.00	9.77	0%
CCC1=C[C@@H]2CN(C1)Cc1c([nH]c3ccccc13)[C@@](C(=O)OC)(c1cc3c(cc1OC)N(C)[C@H]1[C@@](O)(C(=O)OC)[C@H](OC(C)=O)[C@]4(CC)C=CCN5CC[C@]31[C@@H]54)C2 [VINORELBINE]	< 5.00	10.15	0%

Further lines, with some results ahead:

pIC50 (HCC1937 [2])	Structure (SMILES)	pIC50 [1]	inhibition at 10 µM (HCC1937 [3])
< 5.00	COc1cc(OC)c2c(c1Cl)O[C@]1(C2=O)C(SCCN(C)C)=CC(=O)C[C@H]1C	5.84	0%
5.85	COc1cc(OC)c2c(c1Cl)O[C@]1(C2=O)C(S(=O)(=O)Cc2ccccc2)=CC(=O)C[C@H]1C	6.40	–
5.23	COc1cc(OC)c2c(c1Cl)O[C@]1(C2=O)C(S(=O)(=O)CCN(C)C)=CC(=O)C[C@H]1C	5.55	–
5.80	COc1cc(OC)c2c(c1Cl)O[C@]1(C2=O)C(S(=O)(=O)c2ccccc2)=CC(=O)C[C@H]1C	6.00	–
< 5.00	COc1cc(OC)c2c(c1Cl)O[C@]1(C2=O)C(S(C)(=O)=O)=CC(=O)C[C@H]1C	5.72	40%
6.40	COc1cc(OC)c2c(c1Cl)O[C@@]1(C=C([S+]([O-])c3ccccc3)C(=O)C[C@H]1C)C2=O (some centres undefined)	6.60	–
6.05	COc1cc(OC)c2c(c1Cl)O[C@@]1(C=C(S(=O)(=O)Cc3ccccc3)C(=O)C[C@H]1C)C2=O	–	–
6.15	COc1cc(OC)c2c(c1Cl)O[C@@]1(C=C(S(=O)(=O)c3ccccc3)C(=O)C[C@H]1C)C2=O	6.40	–
